Measured values published in ChEMBL document CHEMBL1649429, “Novel plasmid-encoded ceftazidime-hydrolyzing CTX-M-53 extended-spectrum beta-lactamase from Salmonella enterica serotypes Westhampton and Senftenberg” (Antimicrob Agents Chemother, 2009).
Where a chain is given by its changes, count along the chain named.

Assays:
[1] = substrate: CC(=O)OCC1=C(C(=O)O)N2C(=O)[C@@H](NC(=O)Cc3cccs3)[C@H]2SC1; assay: (§1) Activity of Salmonella enterica serotype Westhampton beta-lactamase CTX-M-53; conditions: Salmonella enterica subsp. enterica serovar Westhampton
Summary of the method: (§2)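 CTX-M-53 was purified from E. coli DH5 carrying recombinant pCTX-M-53, grown in brain heart infusion with cefotaxime 2 µg/ml for 18 h at 37°C. Cells were sonicated in 20 mM MES-NaOH pH 6.0, and nucleic acids removed with spermine. The enzyme was purified by SP Sepharose ion exchange and Superose 12 gel filtration. Km and kcat were measured by computerized microacidimetry, three determinations each.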

[2] = substrate: CC(C)(O/N=C(\C(=O)N[C@@H]1C(=O)N2C(C(=O)[O-])=C(C[n+]3ccccc3)CS[C@H]12)c1csc(N)n1)C(=O)O; assay: as §1; conditions: Salmonella enterica subsp. enterica serovar Westhampton; summary of the method: as §2
[3] = substrate: CC1(C)S[C@@H]2[C@H](NC(=O)Cc3ccccc3)C(=O)N2[C@H]1C(=O)O; assay: as §1; conditions: Salmonella enterica subsp. enterica serovar Westhampton; summary of the method: as §2
[4] = substrate: CC1(C)S[C@@H]2[C@H](NC(=O)[C@H](C(=O)O)c3ccsc3)C(=O)N2[C@H]1C(=O)O; assay: as §1; conditions: Salmonella enterica subsp. enterica serovar Westhampton; summary of the method: as §2
[5] = substrate: CC1(C)S[C@@H]2[C@H](NC(=O)[C@H](N)c3ccc(O)cc3)C(=O)N2[C@H]1C(=O)O; assay: as §1; conditions: Salmonella enterica subsp. enterica serovar Westhampton; summary of the method: as §2
[6] = substrate: CCN1CCN(C(=O)N[C@@H](C(=O)N[C@@H]2C(=O)N3[C@@H]2SC(C)(C)[C@@H]3C(=O)O)c2ccccc2)C(=O)C1=O; assay: as §1; conditions: Salmonella enterica subsp. enterica serovar Westhampton; summary of the method: as §2
[7] = substrate: CO/N=C(\C(=O)N[C@@H]1C(=O)N2C(C(=O)O)=C(COC(C)=O)CS[C@H]12)c1csc(N)n1; assay: as §1; conditions: Salmonella enterica subsp. enterica serovar Westhampton; summary of the method: as §2
[8] = substrate: CO/N=C(\C(=O)N[C@@H]1C(=O)N2C(C(=O)O)=C(COC(N)=O)CS[C@H]12)c1ccco1; assay: as §1; conditions: Salmonella enterica subsp. enterica serovar Westhampton; summary of the method: as §2
[9] = substrate: CO/N=C(\C(=O)N[C@@H]1C(=O)N2C(C(=O)[O-])=C(C[n+]3cccc4c3CCC4)CS[C@H]12)c1csc(N)n1; assay: as §1; conditions: Salmonella enterica subsp. enterica serovar Westhampton; summary of the method: as §2
[10] = substrate: C[C@H]1[C@H](NC(=O)/C(=N\OC(C)(C)C(=O)O)c2csc(N)n2)C(=O)N1S(=O)(=O)O; assay: as §1; conditions: Salmonella enterica subsp. enterica serovar Westhampton; summary of the method: as §2
[11] = substrate: CC(=O)OCC1=C(C(=O)O)N2C(=O)[C@@H](NC(=O)Cc3cccs3)[C@H]2SC1; assay: (§3) Ratio of Kcat/Km for Salmonella enterica serotype Westhampton beta-lactamase CTX-M-53; conditions: Salmonella enterica subsp. enterica serovar Westhampton; summary of the method: as §2
[12] = substrate: CC(C)(O/N=C(\C(=O)N[C@@H]1C(=O)N2C(C(=O)[O-])=C(C[n+]3ccccc3)CS[C@H]12)c1csc(N)n1)C(=O)O; assay: as §3; conditions: Salmonella enterica subsp. enterica serovar Westhampton; summary of the method: as §2
[13] = substrate: CC1(C)S[C@@H]2[C@H](NC(=O)Cc3ccccc3)C(=O)N2[C@H]1C(=O)O; assay: as §3; conditions: Salmonella enterica subsp. enterica serovar Westhampton; summary of the method: as §2
[14] = substrate: CC1(C)S[C@@H]2[C@H](NC(=O)[C@H](C(=O)O)c3ccsc3)C(=O)N2[C@H]1C(=O)O; assay: as §3; conditions: Salmonella enterica subsp. enterica serovar Westhampton; summary of the method: as §2
[15] = substrate: CC1(C)S[C@@H]2[C@H](NC(=O)[C@H](N)c3ccc(O)cc3)C(=O)N2[C@H]1C(=O)O; assay: as §3; conditions: Salmonella enterica subsp. enterica serovar Westhampton; summary of the method: as §2
[16] = substrate: CCN1CCN(C(=O)N[C@@H](C(=O)N[C@@H]2C(=O)N3[C@@H]2SC(C)(C)[C@@H]3C(=O)O)c2ccccc2)C(=O)C1=O; assay: as §3; conditions: Salmonella enterica subsp. enterica serovar Westhampton; summary of the method: as §2
[17] = substrate: CO/N=C(\C(=O)N[C@@H]1C(=O)N2C(C(=O)O)=C(COC(C)=O)CS[C@H]12)c1csc(N)n1; assay: as §3; conditions: Salmonella enterica subsp. enterica serovar Westhampton; summary of the method: as §2
[18] = substrate: CO/N=C(\C(=O)N[C@@H]1C(=O)N2C(C(=O)O)=C(COC(N)=O)CS[C@H]12)c1ccco1; assay: as §3; conditions: Salmonella enterica subsp. enterica serovar Westhampton; summary of the method: as §2
[19] = substrate: CO/N=C(\C(=O)N[C@@H]1C(=O)N2C(C(=O)[O-])=C(C[n+]3cccc4c3CCC4)CS[C@H]12)c1csc(N)n1; assay: as §3; conditions: Salmonella enterica subsp. enterica serovar Westhampton; summary of the method: as §2
[20] = substrate: C[C@H]1[C@H](NC(=O)/C(=N\OC(C)(C)C(=O)O)c2csc(N)n2)C(=O)N1S(=O)(=O)O; assay: as §3; conditions: Salmonella enterica subsp. enterica serovar Westhampton; summary of the method: as §2
[21] = substrate: C[C@H]1[C@H](NC(=O)/C(=N\OC(C)(C)C(=O)O)c2csc(N)n2)C(=O)N1S(=O)(=O)O; conditions: Escherichia coli
[22] = substrate: CC(C)(O/N=C(\C(=O)N[C@@H]1C(=O)N2C(C(=O)[O-])=C(C[n+]3ccccc3)CS[C@H]12)c1csc(N)n1)C(=O)O; conditions: Escherichia coli
[23] = substrate: C[C@H]1[C@H](NC(=O)/C(=N\OC(C)(C)C(=O)O)c2csc(N)n2)C(=O)N1S(=O)(=O)O; conditions: Escherichia coli; remark: listed apart in the source
[24] = substrate: CC(C)(O/N=C(\C(=O)N[C@@H]1C(=O)N2C(C(=O)[O-])=C(C[n+]3ccccc3)CS[C@H]12)c1csc(N)n1)C(=O)O; conditions: Escherichia coli; remark: listed apart in the source

B1: Extended-spectrum beta-lactamase CTX-M-53 (Salmonella enterica subsp. enterica serovar Westhampton), Q2XPY6 (protein)
chain: MVKKSLRQFTLMATATVTLLLGSVPLYAQTVDVQQKLAELEQQSGGRLGVALINTADNSQILYRADERFAMCSTSKVMAVAAVLKKSESEPNLLNQRVEIKKSDLVNYNPIAEKHVNGTMSLAELSAAALQYSDNVAMNKLIAHVGGPASVTAFARQLGDETFRLDRTEPTLNTAIPGDPRDTTSPRAMAQTLRNLTLGKALGDSQRAQLVTWMKGNTTGAASIQAGLPASWVVGDKTGSGGYGTTNDIAVIWPKDRAPLILVIYFTQPQPKAESRRDVLASAAKIVTDGL
- Km [1]: 122 µM
- kcat [1]: 2000 s⁻¹
- Km [2]: 174 µM
- kcat [2]: 14 s⁻¹
- Km [3]: 10 µM
- kcat [3]: 135 s⁻¹
- Km [4]: 18 µM
- kcat [4]: 10 s⁻¹
- Km [5]: 40 µM
- kcat [5]: 85 s⁻¹
- Km [6]: 12 µM
- kcat [6]: 90 s⁻¹
- Km [7]: 180 µM
- kcat [7]: 585 s⁻¹
- Km [8]: 80 µM
- kcat [8]: 292 s⁻¹
- Km [9]: 125 µM
- kcat [9]: 710 s⁻¹
- Km [10]: 14 µM
- kcat [10]: 4 s⁻¹
- kcat/Km [11]: 1.64e+07 M⁻¹ s⁻¹
- kcat/Km [12]: 100000 M⁻¹ s⁻¹
- kcat/Km [13]: 1.35e+07 M⁻¹ s⁻¹
- kcat/Km [14]: 500000 M⁻¹ s⁻¹
- kcat/Km [15]: 2.1e+06 M⁻¹ s⁻¹
- kcat/Km [16]: 7.5e+06 M⁻¹ s⁻¹
- kcat/Km [17]: 3.2e+06 M⁻¹ s⁻¹
- kcat/Km [18]: 3.6e+06 M⁻¹ s⁻¹
- kcat/Km [19]: 5.7e+06 M⁻¹ s⁻¹
- kcat/Km [20]: 300000 M⁻¹ s⁻¹

B2: Beta-lactamase CTX-M-16 (Escherichia coli), Q939N4 (protein)
chain: MVTKRVQRMMFAAAACIPLLLGSAPLYAQTSAVQQKLAALEKSSGGRLGVALIDTADNTQVLYRGDERFPMCSTSKVMAAAAVLKQSETQKQLLNQPVEIKPADLVNYNPIAEKHVNGTMTLAELSAAALQYSDNTAMNKLIAQLGGPGGVTAFARAIGDETFRLDRTEPTLNTAIPGDPRDTTTPRAMAQTLRQLTLGHALGETQRAQLVTWLKGNTTGAASIRAGLPTSWTAGDKTGSGGYGTTNDIAVIWPQGRAPLVLVTYFTQPQQNAESRRDVLASAARIIAEGL
- Km [21]: 17 µM
- kcat/Km [22]: 0.04 s⁻¹

B3: Beta-lactamase CTX-M-27 (Escherichia coli), Q840M4 (protein)
chain: B2 chain with A234V
- Km [23]: 17 µM
- kcat/Km [24]: 0.01 s⁻¹
